In ChEMBL document CHEMBL2177069, “Novel peptidomimetic compounds containing redox active chalcogens and quinones as potential anticancer agents” (Eur J Med Chem, 2012):

Experiments:
Saccharomyces cerevisiae [1] = assay: Growth inhibition of GSH2-deficient Saccharomyces cerevisiae YOL049W mutant at 20 ug/disc after 24 to 48 hrs by agar diffusion assay; type: functional; details: read-out: DIZ
In short: (§1)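 S. cerevisiae deletion mutants or wild type grown on YPD, seeded into liquid agar medium at an optical density of 0.1. 6 mm paper discs soaked with methanolic compound solution were placed on the plates and incubated at 30 °C. Growth was checked after 1 and 2 days, and the inhibition zone diameter was recorded in mm.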

[2] = Cytotoxicity against human PHF cells after 24 hrs by MTT assay; type: cell-based
In short: (§2)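 MTT assay. Cells were seeded at 50,000 cells/mL in medium with 10% fetal calf serum and grown for two days at 37 °C, 10% CO2. Serial dilutions of compound were then added for 24 h. MTT was added (final 0.5 mg/mL) for 2 h, and the formazan was pelleted, washed, dissolved in isopropanol with 0.4% HCl and read at 590 nm. IC50 is the concentration giving 50% of untreated-control absorbance, taken from dose-response curves; mean of two parallel experiments.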

HCT-116 = assay: Cytotoxicity against human HCT116 cells; type: functional
A498 [3] = assay: Cytotoxicity against human A498 cells; type: functional
EKVX = assay: Cytotoxicity against human EKVX cells; type: functional
NCI/ADR-RES = assay: Cytotoxicity against human NCI/ADR-RES cells; type: functional
U-251 = assay: Cytotoxicity against human U251 cells; type: functional
UACC-62 = assay: Cytotoxicity against human UACC62 cells; type: functional
SNB-19 = assay: Cytotoxicity against human SNB19 cells; type: functional
IGROV-1 = assay: Cytotoxicity against human IGROV1 cells; type: functional
MDA-MB-468 = assay: Cytotoxicity against human MDA-MB-468 cells; type: functional
Saccharomyces cerevisiae [4] = assay: Growth inhibition of GTT2-deficient Saccharomyces cerevisiae YLL060C mutant at 20 ug/disc after 24 to 48 hrs by agar diffusion assay; type: functional; details: read-out: DIZ; in short: as §1
HL-60 = assay: Cytotoxicity against human HL60 cells; type: functional
MDA-MB-435 = assay: Cytotoxicity against human MDA-MB-435 cells; type: functional
T47D = assay: Cytotoxicity against human T47D cells; type: functional
SN12C = assay: Cytotoxicity against human SN12C cells; type: functional
SK-MEL-2 = assay: Cytotoxicity against human SK-MEL-2 cells; type: functional
Saccharomyces cerevisiae [5] = assay: Growth inhibition of PST2-deficient Saccharomyces cerevisiae YDR032C mutant at 20 ug/disc 24 to 48 hrs by agar diffusion assay; type: functional; details: read-out: DIZ; in short: as §1
HOP-62 = assay: Cytotoxicity against human HOP62 cells; type: functional
DU-145 = assay: Cytotoxicity against human DU145 cells; type: functional
NCI-H322M = assay: Cytotoxicity against human NCI-H322M cells; type: functional
Saccharomyces cerevisiae [6] = assay: Growth inhibition of wild type Saccharomyces cerevisiae BY4741 at 20 ug/disc after 24 to 48 hrs by agar diffusion assay; type: functional; details: read-out: DIZ; in short: as §1
MDA-MB-231 = assay: Cytotoxicity against human MDA-MB-231 cells; type: functional
TK-10 = assay: Cytotoxicity against human TK10 cells; type: functional
HT-29 = assay: Cytotoxicity against human HT-29 cells; type: functional
SF-295 = assay: Cytotoxicity against human SF295 cells; type: functional
LOX IMVI = assay: Cytotoxicity against human LOXIMVI cells; type: functional
SK-MEL-28 = assay: Cytotoxicity against human SK-MEL-28 cells; type: functional
MCF7 = assay: Cytotoxicity against human MCF7 cells after 24 hrs by MTT assay; type: functional, cell-based; details: MCF7, 24 h; in short: as §2
SW-620 = assay: Cytotoxicity against human SW620 cells; type: functional
SR = assay: Cytotoxicity against human SR cells; type: functional
A498 [7] = assay: Cytotoxicity against human A498 cells after 24 hrs by MTT assay; type: functional, cell-based; details: A498, 24 h; in short: as §2
[8] = Cytotoxicity against human 786-O cells; type: functional
HCT-15 = assay: Cytotoxicity against human HCT15 cells; type: functional
SK-MEL-5 = assay: Cytotoxicity against human SK-MEL-5 cells; type: functional
COLO 205 = assay: Cytotoxicity against human COLO205 cells; type: functional
OVCAR-5 = assay: Cytotoxicity against human OVCAR5 cells; type: functional
RPMI-8226 = assay: Cytotoxicity against human RPMI8226 cells; type: functional
M14 = assay: Cytotoxicity against human M14 cells; type: functional
SNB-75 = assay: Cytotoxicity against human SNB75 cells; type: functional
NCI-H23 = assay: Cytotoxicity against human NCI-H23 cells; type: functional

CC1=C([Se]CC(OC(=O)[C@@H](CO)NC(=O)OC(C)(C)C)C(=O)NCCCCCC(=O)OCc2ccccc2)C(=O)c2ccccc2C1=O (some centres not stated)
zone of inhibition at 20 µg/disc (Saccharomyces cerevisiae [1]): 0 mm | IC50 [2]: 27 µM | GI50 (HCT-116): 1.38 µM | LC50 (HCT-116): 5.37 µM | TGI (HCT-116; read-out: pTGI (converted)): 2.75 µM | GI50 (A498 [3]): 2.04 µM | LC50 (50% lethal concentration) (A498 [3]): 45.7 µM | TGI (A498 [3]; read-out: pTGI (converted)): 5.89 µM | GI50 (EKVX): 1.82 µM | LC50 (EKVX): 8.32 µM | TGI (EKVX; read-out: pTGI (converted)): 3.89 µM | GI50 (NCI/ADR-RES): 2.04 µM | TGI (NCI/ADR-RES; read-out: pTGI (converted)): 3.89 µM | GI50 (U-251): 0.933 µM | LC50 (U-251): 4.9 µM | TGI (U-251; read-out: pTGI (converted)): 2.19 µM | GI50 (UACC-62): 1.7 µM | LC50 (UACC-62): 5.62 µM | TGI (UACC-62; read-out: pTGI (converted)): 3.09 µM | GI50 (SNB-19): 0.776 µM | LC50 (SNB-19): 5.01 µM | TGI (SNB-19; read-out: pTGI (converted)): 2.14 µM | GI50 (IGROV-1): 1.78 µM | LC50 (concentration killing 50% of cells) (IGROV-1): 6.31 µM | TGI (IGROV-1; read-out: pTGI (converted)): 3.39 µM | GI50 (MDA-MB-468): 1.48 µM | LC50 (MDA-MB-468): 6.76 µM | TGI (MDA-MB-468; read-out: pTGI (converted)): 3.16 µM | zone of inhibition at 20 µg/disc (Saccharomyces cerevisiae [4]): 12 mm | GI50 (HL-60): 2.04 µM | LC50 (HL-60): > 100 µM | TGI (HL-60; read-out: pTGI (converted)): 4.79 µM | GI50 (MDA-MB-435): 1.78 µM | LC50 (MDA-MB-435): 6.76 µM | TGI (MDA-MB-435; read-out: pTGI (converted)): 3.47 µM | GI50 (T47D): 1.62 µM | LC50 (T47D): 9.55 µM | TGI (T47D; read-out: pTGI (converted)): 3.98 µM | GI50 (SN12C): 1.95 µM | LC50 (SN12C): 6.61 µM | TGI (SN12C; read-out: pTGI (converted)): 3.63 µM | GI50 (SK-MEL-2): 2.24 µM | LC50 (SK-MEL-2): 7.41 µM | TGI (SK-MEL-2; read-out: pTGI (converted)): 4.07 µM | zone of inhibition at 20 µg/disc (Saccharomyces cerevisiae [5]): 15 mm | GI50 (HOP-62): 0.417 µM | LC50 (HOP-62): 4.79 µM | TGI (HOP-62; read-out: pTGI (converted)): 1.74 µM | GI50 (DU-145): 1.82 µM | LC50 (DU-145): 5.89 µM | TGI (DU-145; read-out: pTGI (converted)): 3.24 µM | GI50 (NCI-H322M): 0.417 µM | LC50 (NCI-H322M): 27.5 µM | TGI (NCI-H322M; read-out: pTGI (converted)): 1.91 µM | zone of inhibition at 20 µg/disc (Saccharomyces cerevisiae [6]): 0 mm | GI50 (MDA-MB-231): 1.66 µM | LC50 (MDA-MB-231): 6.03 µM | TGI (MDA-MB-231; read-out: pTGI (converted)): 3.16 µM | GI50 (TK-10): 2.04 µM | LC50 (TK-10): 5.89 µM | TGI (TK-10; read-out: pTGI (converted)): 3.47 µM | GI50 (HT-29): 2.14 µM | LC50 (HT-29): 7.24 µM | TGI (HT-29; read-out: pTGI (converted)): 3.98 µM | GI50 (SF-295): 0.324 µM | LC50 (SF-295): 30.9 µM | TGI (SF-295; read-out: pTGI (converted)): 1.51 µM | GI50 (LOX IMVI): 1.86 µM | LC50 (LOX IMVI): 7.41 µM | TGI (LOX IMVI; read-out: pTGI (converted)): 3.72 µM | GI50 (SK-MEL-28): 1.78 µM | LC50 (SK-MEL-28): 5.75 µM | TGI (SK-MEL-28; read-out: pTGI (converted)): 3.24 µM | IC50 (MCF7): 5 µM | GI50 (SW-620): 1.74 µM | LC50 (SW-620): 6.17 µM | TGI (SW-620; read-out: pTGI (converted)): 3.24 µM | GI50 (SR): 1.58 µM | LC50 (SR): > 100 µM | TGI (SR; read-out: pTGI (converted)): 6.61 µM | IC50 (A498 [7]): 5 µM | GI50 ([8]; 786-0): 2.09 µM | LC50 ([8]; 786-0): 6.03 µM | TGI ([8]; 786-0, read-out: pTGI (converted)): 3.55 µM | GI50 (HCT-15): 1.95 µM | LC50 (HCT-15): 7.41 µM | TGI (HCT-15; read-out: pTGI (converted)): 3.8 µM | GI50 (SK-MEL-5): 1.58 µM | LC50 (SK-MEL-5): 5.5 µM | TGI (SK-MEL-5; read-out: pTGI (converted)): 2.95 µM | GI50 (COLO 205): 1.82 µM | CC50 (COLO 205; read-out: pLC50 (the source's name) (converted)): 6.17 µM | TGI (COLO 205; read-out: pTGI (converted)): 3.31 µM | GI50 (OVCAR-5): 2.09 µM | LC50 (OVCAR-5): 6.31 µM | TGI (OVCAR-5; read-out: pTGI (converted)): 3.63 µM | GI50 (RPMI-8226): 2.19 µM | LC50 (RPMI-8226): > 100 µM | TGI (RPMI-8226; read-out: pTGI (converted)): 5.89 µM | GI50 (M14): 1.78 µM | LC50 (M14): 6.03 µM | TGI (M14; read-out: pTGI (converted)): 3.31 µM | GI50 (SNB-75): 1.29 µM | LC50 (SNB-75): 5.01 µM | TGI (SNB-75; read-out: pTGI (converted)): 2.57 µM | GI50 (NCI-H23): 1.82 µM | TGI (NCI-H23; read-out: pTGI (converted)): 4.07 µM
